Assay results: ChEMBL document CHEMBL1143049, “Preparation, biological activity and endogenous occurrence of N6-benzyladenosines” (Bioorg Med Chem, 2007)

Tests used:
G-361 = assay: Antitumor activity against human G361 cells after 72 hrs by Calcein AM assay; type: functional, cell-based; conditions: G-361, 72 h
In short: (§1)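 Cells grown in DMEM at 37 °C under 5% CO2. Compounds added after 12 h preincubation in 96-well plates, final 0.5-170 μM, with 0.6% final DMSO, then 72 h exposure. Viable cells stained with Calcein AM for 1 h and read at 485/538 nm. IC50 (concentration lethal to 50% of cells) taken from dose-response curves. Run in quadruplicate.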

Amaranthus = assay: Cytokinin activity in Amaranthus cotyledons assessed as dark induction of betacyanin synthesis at 0.1 mmol/L relative to 6-Benzylaminopurine; type: functional
In short: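 Dark induction of betacyanin in excised Amaranthus cotyledons. DMSO stock brought to 10^-3 M in water, diluted into assay medium (DMSO ≤0.2%). Tested over 10^-4 to 10^-8 M, five replicates per concentration, assay repeated at least three times. Response at the optimal concentration expressed relative to BAP at its optimum (set to 100).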

Triticum aestivum = assay: Cytokinin activity in wheat assessed as retention of chlorophyll in excised wheat leaves at 0.1 mmol/L relative to 6-Benzylaminopurine by senescence assay; type: functional
In short: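 Senescence assay measuring chlorophyll retention in excised wheat leaves. DMSO stocks brought to 10^-3 M with water, then diluted in assay medium to a final DMSO of at most 0.2%. Concentrations 10^-4 to 10^-8 M, quintuplicate, repeated at least three times. Response at the optimal concentration normalised to BAP optimum = 100.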

Nicotiana tabacum [1] = assay: Cytokinin activity in tobacco assessed as stimulation of callus growth at 1 umol/L relative to 6-Benzylaminopurine; type: functional
In short: (§2)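 Stimulation of tobacco callus growth. Compounds dissolved in DMSO, brought to 10^-3 M in water and diluted into medium (DMSO ≤0.2%). Range 10^-4 to 10^-8 M, five replicates per concentration, at least three independent repeats. Activity at the optimal concentration given relative to BAP's optimal response, taken as 100.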

HOS = assay: Antitumor activity against human HOS cells after 72 hrs by Calcein AM assay; type: functional, cell-based; in short: as §1
K562 = assay: Antitumor activity against human K562 cells after 72 hrs by Calcein AM assay; type: functional, cell-based; conditions: K562, 72 h; in short: as §1
[2] = Antitumor activity against human MCF cells after 72 hrs by Calcein AM assay; type: functional, cell-based; in short: as §1
B16 = assay: Antitumor activity against mouse B16 cells after 72 hrs by Calcein AM assay; type: functional, cell-based; conditions: B16, 72 h; in short: as §1
[3] = Cytotoxicity against mouse NIH 3T3 cells after 72 hrs by Calcein AM assay; type: cell-based; conditions: NIH3T3, 72 h; in short: as §1
CCRF-CEM = assay: Antitumor activity against human CEM cells after 72 hrs by Calcein AM assay; type: functional, cell-based; in short: as §1
HL-60 = assay: Antitumor activity against human HL60 cells after 72 hrs by Calcein AM assay; type: functional, cell-based; conditions: HL-60, 72 h; in short: as §1
Nicotiana tabacum [4] = assay: Cytokinin activity in tobacco assessed as stimulation of callus growth at 0.01 mmol/L relative to 6-Benzylaminopurine; type: functional; in short: as §2

SMILES	IC50 (G-361) [µM]	IC50 (HOS) [µM]	IC50 (K562) [µM]	IC50 [2] [µM]	IC50 (B16) [µM]	IC50 (CCRF-CEM) [µM]	IC50 (HL-60) [µM]	Activity (Amaranthus) [%]	Activity (Triticum aestivum) [%]	Activity (Nicotiana tabacum [1]) [%]	IC50 [3] [µM]	Activity (Nicotiana tabacum [4]) [%]	Activity (Nicotiana tabacum [1]; in the assay text read “at 10 umol/L” for “at 1 umol/L”) [%]
OC[C@H]1O[C@@H](n2cnc3c(NCc4cc(F)c(F)cc4F)ncnc32)[C@H](O)[C@@H]1O								120	99			95	
OC[C@H]1O[C@@H](n2cnc3c(NCc4ccccc4OC(F)F)ncnc32)[C@H](O)[C@@H]1O	> 167	> 167	> 167	> 167				81	180			89	
Cc1ccccc1CNc1ncnc2c1ncn2[C@@H]1O[C@H](CO)[C@@H](O)[C@H]1O [METRIFUDIL]	> 167	> 167	> 167	> 167		14	3.3	99	141	98	> 167		
COc1cccc(CNc2ncnc3c2ncn3[C@@H]2O[C@H](CO)[C@@H](O)[C@H]2O)c1OC		> 167	> 167	> 167		> 167	> 167	21	106	5			
OC[C@H]1O[C@@H](n2cnc3c(NCc4cccc(I)c4)ncnc32)[C@H](O)[C@@H]1O								102	58	45			
COc1cc(CNc2ncnc3c2ncn3[C@@H]2O[C@H](CO)[C@@H](O)[C@H]2O)cc(OC)c1			> 167	> 167		> 167	20.2	2	47	11			
OC[C@H]1O[C@@H](n2cnc3c(NCc4cc(O)cc(O)c4)ncnc32)[C@H](O)[C@@H]1O	> 167	> 167	> 167	> 167				31	96				
COc1ccc(CNc2ncnc3c2ncn3[C@@H]2O[C@H](CO)[C@@H](O)[C@H]2O)cc1O			> 167	> 167		> 167	> 167	24	19		> 167		
COc1cc(CNc2ncnc3c2ncn3[C@@H]2O[C@H](CO)[C@@H](O)[C@H]2O)cc(OC)c1O	> 167	> 167	> 167	> 167									
OC[C@H]1O[C@@H](n2cnc3c(NCc4ccccc4C(F)(F)F)ncnc32)C(O)C1O (stereo partly drawn)	> 167	> 167	> 167	> 167				121	40				
COc1cccc(OC)c1CNc1ncnc2c1ncn2[C@@H]1O[C@H](CO)[C@@H](O)[C@H]1O								54	68				
OC[C@H]1O[C@@H](n2cnc3c(NCc4ccc(OC(F)(F)F)cc4)ncnc32)[C@H](O)[C@@H]1O	> 167	> 167	> 167	> 167				21	3				
OC[C@H]1O[C@@H](n2cnc3c(NCc4cccc(OC(F)(F)F)c4)ncnc32)[C@H](O)[C@@H]1O	> 167	> 167	> 167	> 167				104	90	86			
OC[C@H]1O[C@@H](n2cnc3c(NCc4cc(F)cc(F)c4)ncnc32)C(O)C1O (stereo partly drawn)	> 167		> 167	> 167	> 167	24.5	9.1	110	195	95	> 167		
Cc1ccc(CNc2ncnc3c2ncn3[C@@H]2O[C@H](CO)[C@@H](O)[C@H]2O)cc1		> 167	> 167	> 167		> 167	> 167	49	54.5	35	> 167		
OC[C@H]1O[C@@H](n2cnc3c(NCc4ccc(C(F)(F)F)cc4)ncnc32)[C@H](O)[C@@H]1O	> 167	> 167	> 167	> 167				14	52				
COc1ccc(CNc2ncnc3c2ncn3[C@@H]2O[C@H](CO)[C@@H](O)[C@H]2O)c(OC)c1		> 167	> 167	> 167		> 167	39	3	30			5	

Continued, in another order:

IC50 (G-361) [µM]	IC50 (HOS) [µM]	IC50 (K562) [µM]	IC50 [2] [µM]	IC50 (B16) [µM]	IC50 (CCRF-CEM) [µM]	IC50 (HL-60) [µM]	SMILES	Activity (Amaranthus) [%]	Activity (Triticum aestivum) [%]	Activity (Nicotiana tabacum [1]) [%]	IC50 [3] [µM]	Activity (Nicotiana tabacum [4]) [%]	Activity (Nicotiana tabacum [1]; in the assay text read “at 10 umol/L” for “at 1 umol/L”) [%]
> 167	> 167	> 167	> 167				OC[C@H]1O[C@@H](n2cnc3c(NCc4cccc(C(F)(F)F)c4)ncnc32)[C@H](O)[C@@H]1O	93	95	85			
> 167	> 167	9.6	> 167	> 167	7.1	3.4	OC[C@H]1O[C@@H](n2cnc3c(NCc4ccc(F)cc4F)ncnc32)[C@H](O)[C@@H]1O	88	171	96	> 167		
16.9	> 167	25.8	5.2				OC[C@H]1O[C@@H](n2cnc3c(NCc4cccc(O)c4O)ncnc32)[C@H](O)[C@@H]1O	24	7				
> 167		> 167	> 167	> 167	90.3	13	OC[C@H]1O[C@@H](n2cnc3c(NCc4c(F)ccc(F)c4F)ncnc32)[C@H](O)[C@@H]1O	94	133				92
> 167	> 167	> 167	> 167				COc1cc(O)cc(OC)c1CNc1ncnc2c1ncn2[C@@H]1O[C@H](CO)[C@@H](O)[C@H]1O	7					
> 167	> 167	81.4	> 167	> 167	> 167	> 167	OC[C@H]1O[C@@H](n2cnc3c(NCc4ccccc4OC(F)(F)F)ncnc32)[C@H](O)[C@@H]1O	78	61				
> 167	> 167	68.2	> 167	> 167	20.6	47.4	OC[C@H]1O[C@@H](n2cnc3c(NCc4ccc(Br)cc4)ncnc32)[C@H](O)[C@@H]1O	30	76	16	> 167		
	> 167	80.8	2.2		12.8		COc1ccc(CNc2ncnc3c2ncn3C2OC(CO)[C@@H](O)[C@H]2O)c(O)c1 (stereo partly drawn)	0	22				
> 167	> 167	18	6.9	> 167	0.9	15	Cc1cccc(CNc2ncnc3c2ncn3[C@@H]2O[C@H](CO)[C@@H](O)[C@H]2O)c1O	55				5	
> 167	> 167	5.5	> 167	167	3.4	3.5	OC[C@H]1O[C@@H](n2cnc3c(NCc4ccc(F)c(Cl)c4)ncnc32)[C@H](O)[C@@H]1O	82	156	87	> 167		
145	> 167	10.8	88.8	> 167	3.8	2	OC[C@H]1O[C@@H](n2cnc3c(NCc4ccc(Cl)c(Cl)c4)ncnc32)[C@H](O)[C@@H]1O	68	151	17			
148	> 167	27.9	20.2	> 167	0.3	0.15	COc1cccc(CNc2ncnc3c2ncn3[C@@H]2O[C@H](CO)[C@@H](O)[C@H]2O)c1O	18	10		> 167		
